# Results of several laboratories.
# Protocols differ between the studies behind these lines.
# Target: Tyrosine-protein kinase Mer (MERTK, Homo sapiens, UniProt Q12866)
# Sequence (Q12866 21-999, as in one of the studies): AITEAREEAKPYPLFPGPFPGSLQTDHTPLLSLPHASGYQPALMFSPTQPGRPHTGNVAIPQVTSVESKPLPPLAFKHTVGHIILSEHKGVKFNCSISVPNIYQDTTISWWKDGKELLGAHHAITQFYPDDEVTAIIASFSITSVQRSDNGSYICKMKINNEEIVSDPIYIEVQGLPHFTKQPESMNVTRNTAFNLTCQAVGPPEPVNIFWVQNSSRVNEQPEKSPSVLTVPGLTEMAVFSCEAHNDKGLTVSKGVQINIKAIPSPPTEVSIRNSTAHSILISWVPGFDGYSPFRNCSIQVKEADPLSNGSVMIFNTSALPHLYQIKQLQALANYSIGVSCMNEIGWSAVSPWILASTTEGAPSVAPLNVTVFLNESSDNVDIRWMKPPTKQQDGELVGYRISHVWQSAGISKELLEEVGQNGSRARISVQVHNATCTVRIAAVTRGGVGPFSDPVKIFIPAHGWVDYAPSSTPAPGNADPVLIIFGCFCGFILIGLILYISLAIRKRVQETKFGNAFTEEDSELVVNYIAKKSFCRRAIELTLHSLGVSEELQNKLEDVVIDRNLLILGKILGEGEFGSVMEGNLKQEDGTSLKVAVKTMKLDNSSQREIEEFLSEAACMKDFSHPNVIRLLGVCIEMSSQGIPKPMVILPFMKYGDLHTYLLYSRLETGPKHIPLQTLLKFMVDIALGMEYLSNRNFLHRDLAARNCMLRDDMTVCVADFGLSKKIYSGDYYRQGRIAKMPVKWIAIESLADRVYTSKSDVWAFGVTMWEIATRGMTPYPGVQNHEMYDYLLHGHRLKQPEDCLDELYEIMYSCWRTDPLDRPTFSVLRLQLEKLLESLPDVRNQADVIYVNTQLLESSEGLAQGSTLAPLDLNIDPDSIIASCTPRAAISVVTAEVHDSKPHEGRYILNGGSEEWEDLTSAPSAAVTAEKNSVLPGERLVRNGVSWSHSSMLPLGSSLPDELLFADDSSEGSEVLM
SMILES,read-out,method,concentration,remaining binding [%]
CNC(=O)[C@@H]1CC[C@@H](n2c(-c3ccc4cnccc4c3)nc3ccc(C(=O)NCc4cccc(C(N)=O)c4)cc32)C1,binding,competition with immobilised ligand,1 µM,100
CN(C)c1ncnc(-c2ccc3nc(Nc4cc(CN5CCN(C(=O)CC(F)(F)F)CC5)ccn4)[nH]c3c2)c1Cl,cell-free assay,competition with immobilised ligand,1 µM,87
CN(C)c1nccc(-c2cnc3ncccn23)n1,binding,,1 µM,82
FC(F)(F)c1ccc2c(c1)nc(-c1cccnc1)n2C1CC1,cell-free assay,competition with immobilised ligand,1 µM,79
C[C@H]1CCN(c2nccc(-c3cnn4ncccc34)n2)C1,binding,,1 µM,94
Nc1ncc2c(n1)-c1c([nH]c3ccc(C#CC4CC4)cc13)CCCC2,binding,competition with immobilised ligand,1 µM,100
O=S(=O)(NC1CCC(c2cc(F)ccc2F)(S(=O)(=O)c2ccc(Cl)cc2)CC1)C(F)(F)F (stereo not drawn),cell-free assay,competition with immobilised ligand,1 µM,99
O=C(Nc1c[nH]nc1C(=O)NC1CCNCC1)c1cc(F)cc(F)c1,binding,competition with immobilised ligand,1 µM,100
O=C(c1ccc(Nc2ncc(Cl)c(-c3cc4ccccc4s3)n2)cc1)N1CCC(N2CCCC2)CC1,binding,competition with immobilised ligand,1 µM,1.8
CN(CCCC(F)(F)F)c1nccc(-c2cnn3ncccc23)n1,binding,,1 µM,100
CC(=O)N1CCC(c2ccc(C(=O)NC(=N)N)cc2C(F)(F)F)CC1,cell-free assay,competition with immobilised ligand,1 µM,81
COc1cnc(Nc2cccc(S(N)(=O)=O)c2)nc1N1CCN(c2ccccc2)C(=O)C1,binding,competition with immobilised ligand,1 µM,94
COc1ccnn2ncc(-c3ccnc(N(C)C)n3)c12,binding,,1 µM,99
CCN1CCN(Cc2ccc(C(=O)Nc3ccc(C)c(Oc4ccc5c(c4)CC(=O)N5)c3)cc2C(F)(F)F)CC1,binding,competition with immobilised ligand,1 µM,100
COc1cc(-c2cn(C3CCc4c(F)cccc4N(CC(F)(F)F)C3=O)nn2)ccc1-n1cnc(C)c1 (stereo not drawn),cell-free assay,competition with immobilised ligand,1 µM,100
CC1CCCN1c1nccc(-c2cnn3ncccc23)n1 (stereo not drawn),binding,,1 µM,98
O=C(NCCCN1CCOCC1)c1ccc(Nc2nccc(-c3cc4ccccc4s3)n2)cc1,binding,competition with immobilised ligand,1 µM,45
c1cncc(-c2cccc(Nc3nccc(NC4CCCCC4)n3)c2)c1,binding,competition with immobilised ligand,10 µM,4.6
CN(c1nccc(-c2cnn3ncccc23)n1)C1CC1,binding,,1 µM,100
Cc1cnc(Nc2ccc(C(=O)N3CCC(N4CCCC4)CC3)cc2)nc1-c1cc2ccccc2s1,binding,competition with immobilised ligand,1 µM,0.7
CS(=O)(=O)c1cc(C2(NC(=O)c3cncc4c3cnn4-c3ccc(F)cc3)CC2)ccn1,cell-free assay,competition with immobilised ligand,1 µM,100
